This is a sample that favours compounds with a hit; in the whole collection about 2.8% have one here.
MC4R antagonist – MC4R antagonists of cAMP signaling, primary screen, cell-based, TR-FRET, antagonist arm of biased-ligand search; Melanocortin receptor 4 (Homo sapiens), P32245; MC4R-expressing cells, MTII-stimulated cAMP, LANCE TR-FRET; inhibition, % at 6.5 µM; 360,000 tested, 0.48% active; AID 540295, 2011;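 active = inhibition above its plate's cutoff, the mean of tested wells on that plate plus 3 SD, cut at about 29% in these data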
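material = U2OS cells stably expressing human melanocortin 4 receptor (MC4R) | also added = Melanotan II challenge | dosing = single nominal compound dose of 6.5 µM | detection = TR-FRET with Eu-cAMP and labeled anti-cAMP, 671 nm | replication = singlicate | timing = compound 30 min, challenge 1 h, detection 1 h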
EBI2 antag – EBI2 receptor antagonists, beta-arrestin recruitment, primary screen, cell-based, luminescence, 7a,25-OHC stimulation, uHTS | G-protein coupled receptor 183 (Homo sapiens), P32249 | 7a,25-OHC stimulated | inhibition, % at 5 µM | 360,000 tested, 0.81% active | AID 651636, 2012; in the data active = inhibition above about 38%;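 note: enzyme fragment complementation signal reports receptor beta-arrestin coupling in cells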
Target sequence (P32249 whole entry, looked up, the tested form may be a part): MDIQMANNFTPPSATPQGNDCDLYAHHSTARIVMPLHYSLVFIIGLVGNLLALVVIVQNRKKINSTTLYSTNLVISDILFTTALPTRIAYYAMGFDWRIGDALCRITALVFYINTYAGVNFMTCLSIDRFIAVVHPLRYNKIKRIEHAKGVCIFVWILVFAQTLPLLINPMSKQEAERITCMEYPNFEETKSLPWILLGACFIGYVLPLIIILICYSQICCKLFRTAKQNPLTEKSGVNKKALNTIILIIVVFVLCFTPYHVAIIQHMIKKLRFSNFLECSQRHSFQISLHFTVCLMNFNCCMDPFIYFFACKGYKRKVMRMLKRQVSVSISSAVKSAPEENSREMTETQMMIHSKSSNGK
m5-HT2A agonist – mouse Htr2a agonists via beta-arrestin recruitment, primary screen, cell-based, luminescence | CHO-K1 mHTR2A beta-arrestin complementation; percent of 30 µM serotonin response | activation, % at 7.6 µM | 360,000 tested, 0.66% active;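 active = activation above a run cutoff, the mean activation of all tested compounds plus 3 SD, cut at about 14% in these data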
MC4R barr agon – MC4R agonists recruiting beta-arrestin, primary screen, cell-based, luminescence, agonist arm of biased-ligand search; Melanocortin receptor 4 (Homo sapiens), P32245; activation, % at 8.9 µM; U2OS MC4R beta-arrestin complementation; percent of melanotan II response, DMSO zero; 360,000 tested, 0.98% active;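 active = activation above a per-plate cutoff, the mean activation of sample wells on that plate plus 3 SD, cut at about 8% in these data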
MOR ag counter – OPRM1 agonists via beta-arrestin recruitment, confirmation, counter-screen for mouse HTR2A agonist project, cell-based, luminescence, single concentration | shares compounds with m5-HT2A agonist | U2OS OPRM1 beta-arrestin PathHunter; DMSO 0%, DAMGO 9.3 µM 100% | activation, % at 9.3 µM | 2,300 tested, 5.3% active | AID 624380, 2012;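 active = mean activation above the mean of DMSO-only wells plus 3 SD, cut at about 0.5% in these data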
HTR2A ag conf – mouse HTR2A agonists, beta-arrestin recruitment, confirmation, cell-based, luminescence, CHO-K1 PathHunter, triplicate. shares compounds with m5-HT2A agonist. DMSO 0%, 30 µM serotonin 100%. activation, % at 7.6 µM. 2,300 tested, 19% active;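 active = mean activation across triplicates above the hit threshold derived in the original primary screen, cut at about 15% in these data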
Each line names hits and unclear results; the compound was inactive in the other large screens (follow-up assays come after a bar, where shown).

CCc1cc(C(=O)N/N=C/c2ccc(O)cc2O)c2ccccc2n1	none
CC(C)C(=O)Nc1ccc(C(=O)NNC(=S)NC(=O)c2ccco2)cc1	m5-HT2A agonist 15 | MOR ag counter inactive | HTR2A ag conf inactive
CCN(CC(=O)Nc1ccccc1OC)C(=O)CSCc1ccc(C)cc1	none
CCCn1c(SCC(=O)NCCCN2CCCC2=O)nc2ccccc2c1=O	none
O=C(NCCc1ccc(F)cc1)c1ccc(Cl)c(S(=O)(=O)N2CCOCC2)c1	none
COc1cccc(CNc2nc3cc(C(C)=C(C)C)sc3c(=O)n2C)c1	none
Cc1ccccc1NC(=O)Cc1nc(COC(=O)c2ncc(Cl)c(Cl)c2Cl)cs1	none
C#CCNC(=O)C1=C[C@H](c2ccc(Br)cc2)C[C@H](OCc2ccc(CO)cc2)O1	none
O=C(c1ccco1)N1CCN(Cc2ccc(Br)cc2)CC1	m5-HT2A agonist 14.8 | MOR ag counter inactive | HTR2A ag conf 90.2
Cc1cc(C)n(C(=O)c2cc([N+](=O)[O-])cc([N+](=O)[O-])c2)n1	m5-HT2A agonist 44.7 | MOR ag counter inactive | HTR2A ag conf inactive
Cc1cc(C)cc(-n2c(C)cc(/C=C3\C(=N)N4N=C(CC(C)C)SC4=NC3=O)c2C)c1	m5-HT2A agonist 18.1 | MOR ag counter inactive | HTR2A ag conf inactive
CN1CCc2c(sc(NC(=O)Cc3ccccc3)c2C#N)C1	m5-HT2A agonist 18 | MOR ag counter inactive | HTR2A ag conf 69
COc1ccc(-c2cc(C(=O)N3CCCC3)no2)cc1OC	m5-HT2A agonist 22.5 | MOR ag counter inactive | HTR2A ag conf inactive
O=C(c1ccco1)N1CCN(Cc2ccc(Cl)cc2)CC1	m5-HT2A agonist 21.1 | MOR ag counter inactive | HTR2A ag conf 88.4
CC1(C(=O)Nc2ccc3c(c2)OCCO3)CN(S(C)(=O)=O)CC(=O)N1CCCN1CCOCC1 (configuration not stated)	none (no result: MC4R antagonist, MC4R barr agon)
O=C(O)C1CC=CCC1C(=O)NCCc1cccc(Cl)c1 (configuration not stated)	m5-HT2A agonist 24 | MOR ag counter inactive | HTR2A ag conf inactive
O=C(NCCN1CCC(n2c(=O)[nH]c3ccccc32)CC1)C(c1ccccc1)c1ccccc1	none (no result: MC4R antagonist, MC4R barr agon)
Cc1cc(C)cc(N(C(=O)c2csnn2)C(C(=O)NC(C)(C)C)c2cccnc2)c1 (configuration not stated)	none
O=C(CCS(=O)(=O)c1ccc(Cl)cc1)OCC(=O)N1CCCCC1	m5-HT2A agonist 16 | MOR ag counter inactive | HTR2A ag conf inactive
COC(=O)C(CC(C)C)NC(=O)/C=C/c1ccccc1Cl (configuration not stated)	none
Cc1ccc(Cl)cc1-n1c(SCC(=O)NCCC2=CCCCC2)nc2n[nH]c(C)c2c1=N	none
Cc1cc(OC(C)C(=O)N(Cc2ccco2)C2CCS(=O)(=O)C2)cc(C)c1Cl (configuration not stated)	m5-HT2A agonist 17 | MOR ag counter inactive | HTR2A ag conf inactive
COc1ccc(OC)c(NC(=O)CSc2nc3n[nH]c(C)c3c(=N)n2-c2cccc(Cl)c2C)c1	none
c1ccc(N2CCN(c3nnc(Cc4cccnc4)c4ccccc34)CC2)nc1	m5-HT2A agonist 17 | MOR ag counter inactive | HTR2A ag conf inactive
COc1cc(CCCN2C(N)=NC[C@@H]2Cc2ccccc2)cc(OC)c1OC	m5-HT2A agonist 16 | MOR ag counter inactive | HTR2A ag conf inactive
COc1ccc(OC)c(-c2cc(C(=O)N3CCN(c4ccccc4)CC3)no2)c1	m5-HT2A agonist 27.4 | MOR ag counter inactive | HTR2A ag conf inactive
CCC(CC)C1C(C#N)=C(N)Oc2n[nH]c(C)c21 (configuration not stated)	none
CCOCCn1c(CN2CCN(CC)CC2)nc2c1c(=O)n(C)c(=O)n2C	m5-HT2A agonist 48 | MOR ag counter inactive | HTR2A ag conf inactive

Screening data: PubChem, several laboratories
